Experimental data reported in ChEMBL document CHEMBL1134468 (J Med Chem, 2001).
Where a SMILES comes first, the peptide text is derived from it. The star is where a group is joined. Argψ(CH2NH)TyrNH2 = N=C(N)NCCC[C@@H](CN[C@@H](Cc1ccc(O)cc1)C(N)=O)N*

Columns and labels:
[1] = biological target: T1, Neuropeptide Y receptor type 1 (Homo sapiens) (UniProt P25929); assay: Antagonist potency for the inhibition of Forskolin stimulated cAMP synthesis in cells expressing cloned Y1 receptors; assay type: functional
T1 sequence (whole entry): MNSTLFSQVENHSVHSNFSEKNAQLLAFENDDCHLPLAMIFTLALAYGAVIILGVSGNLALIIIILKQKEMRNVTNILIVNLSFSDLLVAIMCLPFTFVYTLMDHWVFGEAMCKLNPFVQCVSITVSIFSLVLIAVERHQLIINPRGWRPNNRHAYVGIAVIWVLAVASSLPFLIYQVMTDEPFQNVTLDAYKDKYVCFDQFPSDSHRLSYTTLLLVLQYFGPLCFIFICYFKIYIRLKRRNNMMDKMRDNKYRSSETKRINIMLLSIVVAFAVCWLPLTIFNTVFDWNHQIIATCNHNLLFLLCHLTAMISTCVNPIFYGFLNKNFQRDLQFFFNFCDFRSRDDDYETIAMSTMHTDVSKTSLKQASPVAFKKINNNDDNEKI

[2] = biological target: T2, Neuropeptide Y receptor type 2 (Homo sapiens, UniProt P49146); assay: Affinity for cloned Y2 receptor using [125I]PYY as radioligand
T2 sequence (P49146 whole entry): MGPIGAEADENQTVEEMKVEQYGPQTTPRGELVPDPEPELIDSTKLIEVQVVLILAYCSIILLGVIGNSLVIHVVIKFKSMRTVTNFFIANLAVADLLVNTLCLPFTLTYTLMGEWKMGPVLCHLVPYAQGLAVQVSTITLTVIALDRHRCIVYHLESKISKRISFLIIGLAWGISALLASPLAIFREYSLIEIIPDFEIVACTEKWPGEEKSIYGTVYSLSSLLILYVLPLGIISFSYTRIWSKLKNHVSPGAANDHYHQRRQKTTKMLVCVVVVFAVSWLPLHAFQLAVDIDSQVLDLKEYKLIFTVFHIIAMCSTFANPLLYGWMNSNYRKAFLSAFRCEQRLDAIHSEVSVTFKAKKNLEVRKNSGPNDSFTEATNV

[3] = biological target: T3, Neuropeptide Y receptor type 4 (Homo sapiens, UniProt P50391); assay: (§1) Affinity for cloned Y4 receptor using [125I]PP as radioligand
In short: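 Displacement binding with 125I-PP as tracer in cells expressing the Y4 receptor; PP served as the reference control.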

[4] = biological target: T4, Neuropeptide Y receptor type 5 (Homo sapiens, UniProt Q15761); assay: Affinity for cloned Y5 receptor using [125I]PYY as radioligand
T4 sequence (Q15761 whole entry): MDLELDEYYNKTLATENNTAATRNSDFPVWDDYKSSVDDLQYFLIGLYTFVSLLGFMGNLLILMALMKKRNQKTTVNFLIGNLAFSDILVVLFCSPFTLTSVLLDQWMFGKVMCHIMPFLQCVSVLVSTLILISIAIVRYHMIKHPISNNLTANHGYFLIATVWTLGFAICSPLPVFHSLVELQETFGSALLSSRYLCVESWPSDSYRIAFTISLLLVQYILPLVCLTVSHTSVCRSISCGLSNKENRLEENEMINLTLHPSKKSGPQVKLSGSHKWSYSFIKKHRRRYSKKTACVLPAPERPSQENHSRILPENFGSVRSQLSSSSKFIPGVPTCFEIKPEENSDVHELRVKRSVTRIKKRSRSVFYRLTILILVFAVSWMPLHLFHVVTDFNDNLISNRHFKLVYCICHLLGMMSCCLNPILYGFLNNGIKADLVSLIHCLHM

[5] = biological target: T5, Neuropeptide Y receptor type 1 (Homo sapiens, UniProt P25929); assay: Affinity for cloned Y1 receptor using [125I]PYY as radioligand
T5 sequence (P25929 whole entry): T1 sequence (whole entry)

[6] = biological target: T3, Neuropeptide Y receptor type 4; assay: Agonist potency for the inhibition of Forskolin stimulated cAMP synthesis in cells expressing cloned Y4 receptors; no effect means no agonist activity at <20 000 nM; assay type: functional
In short: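 Inhibition of forskolin-driven cAMP synthesis in cells expressing the Y4 receptor, with PP run as the reference control.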

[7] = biological target: T2, Neuropeptide Y receptor type 2; assay: Agonist potency for the inhibition of Forskolin stimulated cAMP synthesis in cells expressing cloned Y2 receptors; no effect means no agonist activity at <20 000 nM; assay type: functional
[8] = biological target: T4, Neuropeptide Y receptor type 5; assay: Agonist potency for the inhibition of Forskolin stimulated cAMP synthesis in cells expressing cloned Y5 receptors; no effect means no agonist activity at <20 000 nM; assay type: functional
[9] = Selectivity ratio of Y1/Y2/Y4/Y5; 1/3840/120/2450
[10] = biological target: T3, Neuropeptide Y receptor type 4; assay: as §1; remark: listed apart in the source
[11] = biological target: T1, Neuropeptide Y receptor type 1 (Homo sapiens); assay: Selectivity ratio of Y1/Y2/Y4/Y5; 1/2/1/200

T3 sequence (P50391 whole entry): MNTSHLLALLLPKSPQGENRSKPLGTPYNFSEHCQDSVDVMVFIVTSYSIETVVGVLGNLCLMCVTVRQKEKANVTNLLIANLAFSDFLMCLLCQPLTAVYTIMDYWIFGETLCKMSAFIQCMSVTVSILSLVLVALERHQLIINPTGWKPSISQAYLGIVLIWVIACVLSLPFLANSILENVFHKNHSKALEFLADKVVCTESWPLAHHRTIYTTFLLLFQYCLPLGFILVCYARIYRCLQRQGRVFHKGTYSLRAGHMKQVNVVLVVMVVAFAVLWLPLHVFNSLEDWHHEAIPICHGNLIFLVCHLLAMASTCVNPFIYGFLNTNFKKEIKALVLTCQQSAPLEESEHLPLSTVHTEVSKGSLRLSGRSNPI

Kb [1] | Ki [2] | Ki [3] | Ki [4] | Ki [5] | other results | Molecule
2.3 nM | – | – | – | – | – | CC[C@H](C)[C@H](N)C(=O)N[C@@H](CC(N)=O)C(=O)N1CCC[C@H]1C(=O)N[C@@H](CSSC[C@@H](NC(=O)[C@@H]1CCCN1C(=O)[C@H](CC(N)=O)NC(=O)[C@@H](N)[C@@H](C)CC)C(=O)N[C@@H](Cc1ccc(O)cc1)C(=O)N[C@@H](CCCN=C(N)N)C(=O)N[C@@H](CC(C)C)C(=O)N[C@@H](CCCN=C(N)N)C(=O)N[C@@H](Cc1ccc(O)cc1)C(=O)OC)C(=O)N[C@@H](Cc1ccc(O)cc1)C(=O)N[C@@H](CCCN=C(N)N)C(=O)N[C@@H](CC(C)C)C(=O)N[C@@H](CCCN=C(N)N)C(=O)N[C@@H](Cc1ccc(O)cc1)C(=O)OC
– | 822 nM | 65 nM | 2340 nM | 2.3 nM | – | CC[C@H](C)[C@H](N)C(=O)N[C@@H](CC(N)=O)C(=O)N1CCC[C@H]1C(=O)N[C@@H](CSSC[C@H](NC(=O)[C@@H]1CCCN1C(=O)[C@H](CC(N)=O)NC(=O)[C@@H](N)[C@@H](C)CC)C(=O)N[C@@H](Cc1ccc(O)cc1)C(=O)N[C@@H](CCCNC(=N)N)C(=O)N[C@@H](CC(C)C)C(=O)N[C@@H](CCCNC(=N)N)CN[C@@H](Cc1ccc(O)cc1)C(N)=O)C(=O)N[C@@H](Cc1ccc(O)cc1)C(=O)N[C@@H](CCCNC(=N)N)C(=O)N[C@@H](CC(C)C)C(=O)N[C@@H](CCCNC(=N)N)CN[C@@H](Cc1ccc(O)cc1)C(N)=O
0.79 nM | – | – | – | – | – | CC[C@H](C)[C@H](N)C(=O)N[C@@H](CC(N)=O)C(=O)N1CCC[C@H]1C(=O)N[C@@H](CSSC[C@@H](NC(=O)[C@@H]1CCCN1C(=O)[C@H](CC(N)=O)NC(=O)[C@@H](N)[C@@H](C)CC)C(=O)N[C@@H](Cc1ccc(O)cc1)C(=O)N[C@@H](CCCN=C(N)N)C(=O)N[C@@H](CC(C)C)C(=O)N[C@@H](CCCN=C(N)N)CN[C@@H](Cc1ccc(O)cc1)C(N)=O)C(=O)N[C@@H](Cc1ccc(O)cc1)C(=O)N[C@@H](CCCN=C(N)N)C(=O)N[C@@H](CC(C)C)C(=O)N[C@@H](CCCN=C(N)N)CN[C@@H](Cc1ccc(O)cc1)C(N)=O
– | – | – | – | – | EC50 [6]: Not Active; EC50 [7]: Not Active; EC50 [8]: Not Active | CC[C@H](C)[C@H](N)C(=O)N[C@@H](CC(N)=O)C(=O)N1CCC[C@H]1C(=O)N[C@@H](CSSC[C@H](NC(=O)[C@@H]1CCCN1C(=O)[C@H](CC(N)=O)NC(=O)[C@@H](N)[C@@H](C)CC)C(=O)N[C@@H](Cc1ccc(O)cc1)C(=O)N[C@@H](CCCN=C(N)N)C(=O)N[C@@H](CC(C)C)C(=O)N[C@@H](CCCN=C(N)N)CN[C@@H](Cc1ccc(O)cc1)C(N)=O)C(=O)N[C@@H](Cc1ccc(O)cc1)C(=O)N[C@@H](CCCN=C(N)N)C(=O)N[C@@H](CC(C)C)C(=O)N[C@@H](CCCN=C(N)N)CN[C@@H](Cc1ccc(O)cc1)C(N)=O
0.19 nM | – | – | – | – | Selectivity [9]: Y1/Y4/Y5/Y2 | CC[C@H](C)[C@H](N)C(=O)N[C@H]1CCC(=O)NC[C@@H](C(=O)N[C@@H](Cc2ccc(O)cc2)C(=O)N[C@@H](CCCN=C(N)N)C(=O)N[C@@H](CC(C)C)C(=O)N[C@@H](CCCN=C(N)N)C(=O)N[C@@H](Cc2ccc(O)cc2)C(=O)OC)NC(=O)[C@@H]2CCCN2C(=O)[C@H](NC(=O)[C@@H](N)[C@@H](C)CC)CCC(=O)NC[C@H](C(=O)N[C@@H](Cc2ccc(O)cc2)C(=O)N[C@@H](CCCN=C(N)N)C(=O)N[C@@H](CC(C)C)C(=O)N[C@@H](CCCN=C(N)N)C(=O)N[C@@H](Cc2ccc(O)cc2)C(=O)OC)NC(=O)[C@@H]2CCCN2C1=O
0.58 nM | – | – | – | – | – | CC[C@H](C)[C@H](N)C(=O)N[C@H]1CCC(=O)NC[C@@H](C(=O)N[C@@H](Cc2ccc(O)cc2)C(=O)N[C@@H](CCCN=C(N)N)C(=O)N[C@@H](CC(C)C)C(=O)N[C@@H](CCCN=C(N)N)CN[C@@H](Cc2ccc(O)cc2)C(N)=O)NC(=O)[C@@H]2CCCN2C(=O)[C@H](NC(=O)[C@@H](N)[C@@H](C)CC)CCC(=O)NC[C@H](C(=O)N[C@@H](Cc2ccc(O)cc2)C(=O)N[C@@H](CCCN=C(N)N)C(=O)N[C@@H](CC(C)C)C(=O)N[C@@H](CCCN=C(N)N)CN[C@@H](Cc2ccc(O)cc2)C(N)=O)NC(=O)[C@@H]2CCCN2C1=O
– | 624 nM | 65.5 nM | 7890 nM | 0.46 nM | – | CC[C@H](C)[C@H](N)C(=O)N[C@H]1CCC(=O)NC[C@@H](C(=O)N[C@@H](Cc2ccc(O)cc2)C(=O)N[C@@H](CCCNC(=N)N)C(=O)N[C@@H](CC(C)C)C(=O)N[C@@H](CCCNC(=N)N)CN[C@@H](Cc2ccc(O)cc2)C(N)=O)NC(=O)[C@@H]2CCCN2C(=O)[C@@H](NC(=O)[C@@H](N)[C@@H](C)CC)CCC(=O)NC[C@@H](C(=O)N[C@@H](Cc2ccc(O)cc2)C(=O)N[C@@H](CCCNC(=N)N)C(=O)N[C@@H](CC(C)C)C(=O)N[C@@H](CCCNC(=N)N)CN[C@@H](Cc2ccc(O)cc2)C(N)=O)NC(=O)[C@@H]2CCCN2C1=O
– | 1040 nM | 33.4 nM | 662 nM | 0.27 nM | EC50 [6]: Not Active; EC50 [7]: Not Active; EC50 [8]: Not Active | CC[C@H](C)[C@H](N)C(=O)N[C@H]1CCC(=O)NC[C@@H](C(=O)N[C@@H](Cc2ccc(O)cc2)C(=O)N[C@@H](CCCN=C(N)N)C(=O)N[C@@H](CC(C)C)C(=O)N[C@@H](CCCN=C(N)N)C(=O)N[C@@H](Cc2ccc(O)cc2)C(=O)OC)NC(=O)[C@@H]2CCCN2C(=O)[C@@H](NC(=O)[C@@H](N)[C@@H](C)CC)CCC(=O)NC[C@@H](C(=O)N[C@@H](Cc2ccc(O)cc2)C(=O)N[C@@H](CCCN=C(N)N)C(=O)N[C@@H](CC(C)C)C(=O)N[C@@H](CCCN=C(N)N)C(=O)N[C@@H](Cc2ccc(O)cc2)C(=O)OC)NC(=O)[C@@H]2CCCN2C1=O
– | 1650 nM | – | 5080 nM | 34.8 nM | Ki [10]: 3740 nM | CC[C@H](C)[C@H](N)C(=O)N[C@@H](CC(N)=O)C(=O)N1CCC[C@H]1C(=O)N[C@H](C(=O)N[C@@H](Cc1ccc(O)cc1)C(=O)N[C@@H](CCCNC(=N)N)C(=O)N[C@@H](CC(C)C)C(=O)N[C@@H](CCCNC(=N)N)CN[C@@H](Cc1ccc(O)cc1)C(N)=O)[C@@H](C)CC (H-INPIYRL-{Argψ(CH2NH)TyrNH2})
– | 1420 nM | – | 7100 nM | 25.7 nM | Ki [10]: 2400 nM | CC[C@H](C)[C@H](N)C(=O)N[C@@H](CC(N)=O)C(=O)N1CCC[C@H]1C(=O)N[C@H](C(=O)N[C@@H](Cc1ccc(O)cc1)C(=O)N[C@@H](CCCNC(=N)N)C(=O)N[C@@H](CC(C)C)C(=O)N[C@@H](CCCNC(=N)N)C(=O)N[C@@H](Cc1ccc(O)cc1)C(=O)OC)[C@@H](C)CC (H-INPIYRLRY-OMe)
– | 11.3 nM | – | > 1000 nM | 5 nM | Selectivity [11]: Y1/Y4/Y2/Y5; Ki [10]: 5.8 nM | H-INPIYRLRY-NH2
– | 1120 nM | 99 nM | 464 nM | 4.8 nM | EC50 [6]: Not Active; EC50 [7]: Not Active; EC50 [8]: Not Active | CC[C@H](C)[C@H](N)C(=O)N[C@@H](CC(N)=O)C(=O)N1CCC[C@H]1C(=O)N[C@@H](CSSC[C@H](NC(=O)[C@@H]1CCCN1C(=O)[C@H](CC(N)=O)NC(=O)[C@@H](N)[C@@H](C)CC)C(=O)N[C@@H](Cc1ccc(O)cc1)C(=O)N[C@@H](CCCN=C(N)N)C(=O)N[C@@H](CC(C)C)C(=O)N[C@@H](CCCN=C(N)N)C(=O)N[C@@H](Cc1ccc(O)cc1)C(=O)OC)C(=O)N[C@@H](Cc1ccc(O)cc1)C(=O)N[C@@H](CCCN=C(N)N)C(=O)N[C@@H](CC(C)C)C(=O)N[C@@H](CCCN=C(N)N)C(=O)N[C@@H](Cc1ccc(O)cc1)C(=O)OC
